The values below come from paper PMC11019407 (RSC Advances, 2024).

In experiment [1] the test system is C. albicans, T. mentagrophytes, T. rubrum, and M. gypseum. Put plainly: Antifungal activity, paper disk diffusion, statements over all fungi. Format: cell-based. The note with it: all fungus. An outline of the steps: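 Fungi (C. albicans, T. mentagrophytes, T. rubrum, M. gypseum) were swabbed onto Potato Dextrose Agar plates. Inocula were prepared in LB broth for 24 h at 37 °C. 6 mm paper disks were loaded with 30 μL of test compound at 3.125–300 μM. Fluconazole (1 mg mL−1) was the standard.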
Background: A growth-free zone around the sample is the usual read-out of agar diffusion tests.

Experiment [2] concerns NO production in RAW264.7 cells. The experiment can be described thus: Inhibition of NO production in LPS-stimulated RAW264.7 cells. The experiment is classed as cell-based. To be noted: Mus musculus, RAW264.7, read-out: IC50 of NO inhibition. An outline of the steps:
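RAW 264.7 cells were grown in DMEM with 2 mM L-glutamine, 10 mM HEPES, 1 mM sodium pyruvate and 10% FBS. Cells were seeded at 2 × 10^5 per well and incubated 3 days at 37 °C, 5% CO2. Nitric oxide was quantified with Griess reagent, L-NMMA served as positive control, and IC50 was reported.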

Experiment [3] has as its system E. coli, P. aeruginosa, MRSA, S. faecalis. The experiment can be described thus: Antibacterial activity, paper disk diffusion, statements over several bacteria. The experiment is classed as cell-based. To be noted: for inhibition in words: printed as E. coli, P. aeruginosa, and MRSA in the antifungal section. An outline of the steps: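 Bacteria (E. coli, P. aeruginosa, S. faecalis, MRSA) were grown in LB broth for 24 h at 37 °C, then swabbed evenly onto Mueller–Hinton agar. 6 mm paper disks received 30 μL of test compound at 3.125–300 μM. Ampicillin (1 mg mL−1) was the standard.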

The next experiment addresses α-glucosidase enzyme (Saccharomyces cerevisiae, UniProt P53341). Put plainly: Alpha-glucosidase inhibition. Format: biochemical.

In brackets after ≈: the same amount, converted by molar mass.

α-glucosidase enzyme, sequence (P53341 whole entry): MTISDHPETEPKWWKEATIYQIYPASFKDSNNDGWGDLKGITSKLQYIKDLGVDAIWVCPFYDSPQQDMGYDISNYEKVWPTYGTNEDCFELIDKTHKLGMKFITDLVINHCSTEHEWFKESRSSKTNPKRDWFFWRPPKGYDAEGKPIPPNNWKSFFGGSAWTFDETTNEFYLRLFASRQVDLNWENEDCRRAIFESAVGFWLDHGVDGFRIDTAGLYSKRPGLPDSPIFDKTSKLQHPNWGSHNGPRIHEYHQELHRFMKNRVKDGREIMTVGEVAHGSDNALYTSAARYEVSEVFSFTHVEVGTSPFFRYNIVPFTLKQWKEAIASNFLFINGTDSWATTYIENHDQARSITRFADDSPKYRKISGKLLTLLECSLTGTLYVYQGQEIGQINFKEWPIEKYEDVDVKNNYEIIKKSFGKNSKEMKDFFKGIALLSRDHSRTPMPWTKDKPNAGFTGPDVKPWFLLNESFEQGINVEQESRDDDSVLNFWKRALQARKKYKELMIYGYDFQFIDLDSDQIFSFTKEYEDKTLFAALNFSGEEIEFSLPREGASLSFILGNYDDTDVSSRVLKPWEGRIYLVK

Turning to `COC(=O)C1=CO[C@@H](O[C@@H]2O[C@H](CO)[C@@H](O)[C@H](O)[C@H]2O)[C@H]2[C@@H]1[C@H](O)C[C@]2(C)OC(C)=O` [Compound 3, barlerin], the “antifungal inhibition in words” value in experiment [1] was “weak inhibitions or inactive”.

As usually defined, the IC50 is the concentration at which inhibition is half-maximal. Take `C[C@]1(OC(=O)/C=C/c2ccccc2)C[C@@H](O)[C@]2(O)C=CO[C@@H](O[C@@H]3O[C@H](CO)[C@@H](O)[C@H](O)[C@H]3O)[C@@H]21` [Compound 4, harpagoside]: in experiment [2], the IC50 was 25.9 ± 3.32 µM. In addition, the “antifungal inhibition in words” value in experiment [1] was “weak inhibitions or inactive”.

Take `O=C(O)c1c[nH]c2ccccc12` [Compound 6, indole-3-carboxylic acid]: the inhibition in words entry in experiment [3] is “weak inhibitions or inactive”.

Consider `C[C@H]1[C@H](C)CC[C@]2(C(=O)O)CC[C@]3(C)C(=CC[C@@H]4[C@@]5(C)CC[C@H](O)C(C)(C)[C@@H]5CC[C@]43C)[C@H]12` [Compound 7, ursolic acid], for which, in experiment [2], the IC50 turned out to be 18.2 ± 0.7 µM. In experiment [3], the inhibition in words result was “weak inhibitions or inactive”.

For the molecule `C[C@@H]1CC[C@]2(C(=O)O)CC[C@]3(C)C(=CC[C@@H]4[C@@]5(C)CC[C@H](O)[C@@](C)(CO)[C@@H]5CC[C@]43C)[C@@H]2[C@]1(C)O` [Compound 9, rotundic acid], the “antifungal inhibition in words” value in experiment [1] is “weak inhibitions or inactive”.

For `C[C@@H]1O[C@@H](O[C@@H]2[C@@H](O)[C@H](OCCc3ccc(O)c(O)c3)O[C@H](CO)[C@H]2OC(=O)/C=C/c2ccc(O)c(O)c2)[C@H](O)[C@H](O)[C@H]1O` [Compound 12, verbacoside], in experiment [1], the “antifungal inhibition in words” value is “weak inhibitions or inactive”. In addition, the IC50 on α-glucosidase enzyme is 42.4 µM.

For the molecule `[H]/N=C(/NC)NCCC[C@H](N)C(=O)O` [L-NMMA, reference compound], the IC50 in experiment [2] came to 41.3 µM.

As usually defined, the MIC is the least concentration at which growth counts as inhibited. `CC1(C)S[C@@H]2[C@H](NC(=O)[C@H](N)c3ccccc3)C(=O)N2[C@H]1C(=O)O` [ampicillin, reference compound]: the MIC in experiment [3] (read-out: MIC values against four bacteria) lay within 3.12 to 6.25 µM (≈ 1.09 to 2.18 µg/mL).
